Results collected from several papers.
Compare with care: the assays were run in different laboratories.
DPP4: Dipeptidyl peptidase 4 (DPP4, Homo sapiens, UniProt P27487)
CYP2C9: Cytochrome P450 2C9 (CYP2C9, Homo sapiens, UniProt P11712)
SLC22A13: SLC22A13 (Homo sapiens, UniProt Q9Y226)

SMILES	target	assay	system	conditions	IC50 [µM]
Cc1ccc(-n2c(Cn3c(N4CCC(N)CC4)cc(=O)n(C)c3=O)nc3ccccc3c2=O)cc1	DPP4	enzyme activity, inhibitor	–	–	> 100
CC1(CN)CCN(c2cnc3c(Sc4ccncc4Cl)n[nH]c3n2)CC1	Tyrosine-protein phosphatase non-receptor type 6 (PTPN6, Homo sapiens, UniProt P29350)	enzyme activity, inhibitor	–	–	> 100
N#C[C@@]12C[C@@H]1[C@@H](n1cnc3c(N[C@@H](C4CCC4)C4CC4)nc(I)nc31)[C@H](O)[C@@H]2O	CYP2C9	enzyme activity, inhibitor	–	–	8.64
Cn1c(=O)cc(N2CCC(N)CC2)n(Cc2nc3ccccc3c(=O)n2-c2ccc(F)cc2)c1=O	DPP4	enzyme activity, inhibitor	–	–	63.4
CC[C@@](N)(c1cnc(C(F)(F)F)c(Cl)c1)c1c2ncn(C3CC3)c(=O)c2nn1C	Cytochrome P450 2C8 (CYP2C8, Homo sapiens, UniProt P10632)	enzyme activity, inhibitor	human, liver microsomes	pH 7.4	> 20
CN(C)c1ncnc2c1ncn2[C@@H]1O[C@H](CCl)[C@@H](NC(=O)[C@@H](CSC(c2ccccc2)c2ccccc2)NC(=O)OC(C)(C)C)[C@H]1O	Aminopeptidase N (ANPEP, Homo sapiens, UniProt P15144)	enzyme activity, inhibitor, fluorescence	–	–	> 100
CC(=O)N[C@H]1Cc2ccc(cc2)OC/C=C/C[C@@H](C(=O)N[C@@H](CCCNC(=N)N)C(=O)c2nc3ccccc3s2)NC(=O)[C@H](CC(C)C)NC1=O	Hepatocyte growth factor activator serine protease (Homo sapiens, UniProt Q04756)	enzyme activity, inhibitor, fluorescence	–	with preincubation	0.053
Cn1c(=O)cc(N2CCC(N)CC2)n(Cc2nc3ccccc3c(=O)n2-c2ccccc2)c1=O	DPP4	enzyme activity, inhibitor	–	–	> 100
Cn1nc2c(=O)n(C3CC3)ccc2c1[C@](O)(c1cnc(C(F)(F)F)c(Cl)c1)C(F)(F)F	CYP2C9	enzyme activity, inhibitor	human, liver microsomes	pH 7.4	> 20
Cn1c(=O)c2c(ncn2C)n(C)c1=O	SLC22A13	transporter uptake, inhibitor, radiometric	–	oocytes	> 2000
COc1cc(O)c2c(c1)C(=O)c1cc(C)cc(O)c1C2=O	CYP2C9	enzyme activity, inhibitor	human, liver microsomes	pH 7.4	7.44
Cn1c(=O)cc(N2CCC(N)CC2)n(Cc2nc3ccc(Br)cc3c(=O)n2-c2ccc(F)cc2)c1=O	DPP4	enzyme activity, inhibitor	–	–	44.4
Nc1ncnc2c1ncn2[C@@H]1O[C@H](CO)[C@@H](O)[C@H]1O	SLC22A13	transporter uptake, inhibitor, radiometric	–	oocytes	> 5000
Cn1c(=O)cc(N2CCC(N)CC2)n(Cc2nc3ccccc3c(=O)n2-c2cccc(C(F)(F)F)c2)c1=O	DPP4	enzyme activity, inhibitor	–	–	58.1
CCCCNC(=O)N[C@H]1CSCc2cc(CSCCNC(=O)CN3CCN(CC(=O)O)CCN(CC(=O)O)CC3)cc(c2)CSC[C@@H](C(=O)O)NC(=O)[C@H](Cc2ccccc2)NC(=O)[C@H](CCC(N)=O)NC(=O)[C@H]([C@@H](C)O)NC(=O)[C@@H]2CCCN2C(=O)[C@@H]2CCCN2C1=O	Prolyl endopeptidase FAP (FAP, Homo sapiens, UniProt Q12884)	ligand displacement, radioligand	–	–	0.0317
